Rtt109 Vps75: inhibitors of Candida albicans Rtt109/Vps75 histone acetyltransferase. Q5AAJ8. purified Rtt109/Vps75, ThioGlo CoA-SH fluorescence, 4 h. inhibition, % at 34.9 µM. 330,000 tested, 0.16% active. AID 540336;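 active = inhibition of at least 50% in every replicate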
dFosB activator: mouse delta FosB homodimer activation | purified delta FosB, TAMRA-CDK5 oligo fluorescence polarization; percent of positive-control signal above neutral wells | activation, % at 25 µM | 340,000 tested, 0.99% active;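 active = mean activation above about 17%, with every replicate also reaching it, limit read from the data, passing the limit was not always enough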
Target sequence (P13346 whole entry, looked up): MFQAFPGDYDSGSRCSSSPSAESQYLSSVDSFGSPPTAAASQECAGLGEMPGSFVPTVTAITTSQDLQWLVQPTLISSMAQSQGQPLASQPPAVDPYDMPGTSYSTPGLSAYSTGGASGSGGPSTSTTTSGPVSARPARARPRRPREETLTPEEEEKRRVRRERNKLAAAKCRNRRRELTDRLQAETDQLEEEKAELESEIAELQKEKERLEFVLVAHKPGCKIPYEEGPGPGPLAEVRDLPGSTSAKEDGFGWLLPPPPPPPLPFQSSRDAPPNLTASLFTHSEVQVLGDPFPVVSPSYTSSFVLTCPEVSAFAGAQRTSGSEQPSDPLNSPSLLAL
Env fusion inh: HIV envelope-mediated fusion inhibition; inhibition, % at 12.3 µM; HeLa-JRFL Env/CEM21 cell fusion, luciferase; 360,000 tested, 1.1% active;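 active = mean replicate inhibition score of at least 50 and every replicate individually at or above 50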;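 also: 0% = plate neutral controls and 100% = maraviroc near 300 nM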
INS-1E GSIS act: primary screen for activators of insulin secretion dependent on glucose, INS-1E cells, GLuc reporter luminescence; 370,000 tested, 0.61% active; INS-1E GLuc reporter insulin secretion, 2-3 h; AID 743287; activation, % at 16.6 µM;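 active = lowest replicate activation of at least 40%, so every replicate reaches that level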;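 also: 0% = median of neutral control wells and 100% = median of IBMX positive control wells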
miR122 inh: blocks miR-122 activity in Huh7 sensor cells; AID 602342; activation (reporter increase), % at 12.5 µM; 340,000 tested, 0.3% active; Huh7 miR-122 Renilla luciferase sensor, 48 h; neutral wells = 0, positive control = 100;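 active = mean replicate activation score at least 90 and every replicate individually at or above 90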;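 also: higher luciferase means less miR-122 activity so hits act as miR-122 inhibitors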
Cneo AK release: Cryptococcus neoformans lysis via adenylate kinase release; 360,000 tested, 0.2% active; C. neoformans lysis, adenylate kinase release luminescence, 4 h; normalised: neutral wells 0, clomiphene wells 100; lysis activity, % at 15 µM;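 active = mean lysis activity across replicates of at least 80%, whatever share of replicates individually reach that level; inactive = mean lysis activity below 80%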
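Assay system: log-phase C. neoformans yeast / Quantity: yeast cell density of 5 × 10^6 cells/mL / Medium: fresh YPD growth medium / Compound: single dose / Timing: static 4 h at 37 °C with compound, 1 h detection / Measured by: adenylate kinase release luminescence / Read-out: lysis from increased AK signal / Benchmarks: Clomiphene as positive lysis control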
* = called active by the depositor; ? = inconclusive; · = not tested or not shown; ! = not confirmed by another sample; [ ] = remark or other dose. The list is not random: actives were taken first. Their share in the collection is about 2.4%.

SMILES	Rtt109 Vps75	dFosB activator	Env fusion inh	INS-1E GSIS act	miR122 inh	Cneo AK release
Cc1ccccc1NC(=O)COC(=O)c1ccc(S(C)(=O)=O)c([N+](=O)[O-])c1	23	-4	18	5	·	3
O=C(COC(=O)c1sc2ccccc2c1Cl)NC1CCCCC1	-8	1	3	7	·	·
Cc1ccccc1-c1nc(CN2CCC(C(=O)NCCC3=CCCCC3)CC2)c(C)o1	6	-13	73*	·	-11	-1
CO[C@@H]1CN(C)C(=O)c2ccc(NC(=O)NC(C)C)cc2OC[C@@H](C)N(C(=O)C2CCC2)C[C@H]1C	·	·	-1[16.7 µM]	1	·	·
S=C(NCCCc1cnc[nH]1)NCCCN(Cc1ccccc1)c1ccc(Br)cn1	·	·	26	43	-4	1
COc1ccc2nc(C)cc(N/N=C/c3ccc(F)cc3)c2c1	1	-20	90*	3	-24	3
C[C@H](CO)N1C[C@H](C)[C@@H](CN(C)Cc2ccc(-c3ccccc3)cc2)Oc2ccc(NC(=O)CCCCCC(=O)Nc3ccccc3N)cc2CC1=O	·	·	25[16.7 µM]	27	-2[16.7 µM]	1
Cc1cc(C)n(CC(O)CN(c2ccccc2)S(=O)(=O)c2ccccc2)n1 (stereo not given)	-3	-10	·	-7	5	0
COc1ccc2c3c([nH]c2c1)[C@H](CO)N(C(=O)c1ccc(F)cc1)CC31CN(C(=O)Nc2ccc(F)cc2)C1	·	·	·	0	·	·
Cc1cccc(C(C)C)c1NC(=O)COC(=O)c1cccc(S(=O)(=O)N2CCc3ccccc3C2)c1	0	?	-25	121*	·	·
CCOc1ccc(NS(=O)(=O)c2ccc(NC(=S)NC(=O)CC(C)C)cc2)cc1	21	1	·	·	166*	·
Cc1onc(-c2ccccc2)c1C(=O)OCc1nnc(-c2ccc([N+](=O)[O-])cc2)o1	-2	-6	60*	-25	-3	4
O=C(N/N=C/C=C/c1ccc2c(c1)OCO2)c1ccc([N+](=O)[O-])cc1	3	0	-27	74*	2	-1
CCC(C)(C)NC(=O)C(c1cccn1C)N(C(=O)Cn1nnc2ccccc21)c1ccc(OC)cc1OC (stereo not given)	5	-12	-186	·	92*	-2
COc1ccc(CNC(=O)c2ccc3c(=O)n(-c4ccccc4)c(=O)[nH]c3c2)cc1	0	1	·	·	·	2
CC(C)NC(=O)N(C)C[C@@H]1Oc2ncc(-c3cccc(C#N)c3)cc2C(=O)N([C@H](C)CO)C[C@H]1C	·	·	16[16.7 µM]	20	0[16.7 µM]	-1
CCN(CC)CCCNc1nc2cc(OC)c(OC)cc2c2nc(-c3ccccc3)nn12	1	181*	-35	-12	14	3
Cc1noc(C)c1NC(=O)N(C)C[C@@H]1OCCCC[C@@H](C)Oc2ccc(NC(=O)NC(C)C)cc2C(=O)N([C@@H](C)CO)C[C@H]1C	·	·	-99[16.7 µM]	10	4[16.7 µM]	-5
CCC(=O)N1CCC2(CC1)CN(S(C)(=O)=O)[C@H](CO)c1[nH]c3cc(OC)ccc3c12	·	·	·	-5	·	·
COc1cccc(/C=N/Nc2ccnc(=O)[nH]2)c1O	10	-2	65*	4	-9	-9
CCOn1c(=O)c[n+]([O-])c2ccccc21	2	3	6	-5	2	3
COc1ccc2c(c1)OC[C@H]1[C@H]2N2C(=O)CN(Cc3ccc(Cl)cc3)C(=O)[C@@]2(C)[C@H]1c1ccccc1	-3	-7	73*	-3	2	-3
C(=Cc1nc2ccccc2o1)c1ccc2c(c1)OCO2	·	·	10	-3	-1	-9
C[C@@H]1CN([C@@H](C)CO)C(=O)c2cc(NC(=O)Nc3ccc4c(c3)OCO4)ccc2O[C@H]1CN(C)Cc1ccc(Oc2ccccc2)cc1	·	·	-9[16.7 µM]	-2	7[16.7 µM]	89*
CCOC(=O)c1c(C)[nH]c(C(C)=NNC(=O)c2cccs2)c1C	-8	-1	·	54*	-4	-4
Cc1c(CNCCc2ccccc2Cl)c(C(=O)O)c(C)n1-c1ccccc1	-17	-6	57*	-1	·	·
CCCCCCCCCCOC(=O)Cn1c(COc2ccc(OC)cc2)[n+](C)c2ccccc21	84*!	40*!	·	·	-24	8

Bioassay records: PubChem, Broad Institute
